High-throughput results: PubChem, several laboratories
Sampled rows, rich in hits. Any-hit rate of the full collection: about 3.5%.
MEKK3 PB1 HTS – modulators of MEKK3-MEK5 PB1 binding, primary screen, biochemical, wildtype MEKK3, multiplex bead flow cytometry, Alexa488-MEK5; 1.4% of 290,000 active; Mitogen-activated protein kinase kinase kinase 3 (Homo sapiens), Q99759; bead-based flow cytometry, Alexa488-MEK5 binding to MEKK3; actives lie on both sides; 0 = blocked by unlabeled MEK5, 100 = vehicle; AID 1529, 2009; binding response (% of control), % at 10 µM;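 active means binding response more than 3 SD above or below the average of its plate-row segment, actives on both sides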;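 further: Alexa488 bead fluorescence after subtracting the streptavidin-only scavenger bead signal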
WT yeast gro inh – growth inhibition of WT strain, primary screen, mitochondrial fusion inhibitor project, WT and mutant strains, chemical genetic; inhibition, % at 10 µM; mitochondrial fusion phenotypic screen; 2.1% of 190,000 active; AID 1362, 2008; in the data active means inhibition above about 58%; tested in S. cerevisiae
ABCB1 inh – ABCB1 efflux pump inhibitors, primary screen, cell-based, multiplex, flow cytometry, ABCG2 counter-screen; CCRF-Adr cells, JC-1 efflux; inhibition, % at 6.6 µM; 0.067% of 190,000 active; AID 1326, 2008; in the data active means inhibition above about 40%;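 further: higher value means more JC-1 retained so stronger ABCB1 efflux block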
MEKK2 mut-MEK5 – MEK5 binding signal on mutant MEKK2 PB1, primary screen, biochemical, multiplex bead flow cytometry, Alexa488-MEK5; Alexa488-MEK5 binding to MEKK2 mutant; percent response, % at 10 µM; 0.35% of 290,000 active; in the data active means percent response above about 24%, passing the limit was not always enough
ABCG2 inh – ABCG2 efflux pump inhibitors, primary screen, multiplex with ABCB1, IgMXP3 cells, flow cytometry. JC-1 efflux. inhibition, % at 6.6 µM. 0.1% of 190,000 active;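 active means inhibition above 80%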
Target sequence (Q9UNQ0 whole entry, looked up): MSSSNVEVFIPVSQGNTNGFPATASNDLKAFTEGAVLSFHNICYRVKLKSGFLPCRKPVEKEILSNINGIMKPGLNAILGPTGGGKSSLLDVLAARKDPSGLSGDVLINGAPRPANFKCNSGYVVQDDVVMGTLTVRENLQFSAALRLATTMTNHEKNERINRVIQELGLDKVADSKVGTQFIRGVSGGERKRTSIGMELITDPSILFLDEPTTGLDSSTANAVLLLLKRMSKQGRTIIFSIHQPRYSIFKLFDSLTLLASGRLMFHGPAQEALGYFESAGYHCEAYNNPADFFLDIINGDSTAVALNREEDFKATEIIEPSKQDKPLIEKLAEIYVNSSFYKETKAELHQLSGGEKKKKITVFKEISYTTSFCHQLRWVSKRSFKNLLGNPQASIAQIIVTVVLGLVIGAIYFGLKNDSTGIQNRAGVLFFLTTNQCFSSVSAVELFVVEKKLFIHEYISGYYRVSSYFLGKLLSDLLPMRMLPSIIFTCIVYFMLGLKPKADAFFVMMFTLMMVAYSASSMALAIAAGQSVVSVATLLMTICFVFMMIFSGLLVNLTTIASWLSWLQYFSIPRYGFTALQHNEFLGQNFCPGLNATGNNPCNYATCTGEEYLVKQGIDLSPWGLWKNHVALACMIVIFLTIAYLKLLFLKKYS
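Measure – % inhibition of efflux relative to nicardipine and DMSO · Test system – ABCG2 IgMXP3 and barcoded ABCB1 CCRF-Adr cell mix · Control set – nicardipine as high control, DMSO as low control · Compound – one concentration, 6.6 µM final · Signal – flow cytometry of retained JC-1 fluorescence · Timing – 10 min exposure at 25 °C with rotation, no wash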
MEKK2wt PB1 HTS – modulators of MEK5 binding to wildtype MEKK2, primary screen, biochemical, multiplex bead flow cytometry, Alexa488-MEK5; Alexa488-MEK5 binding to MEKK2 WT; actives lie on both sides; binding response (% of control), % at 10 µM; 1.1% of 290,000 active; AID 1531, 2009; in the data active means binding response below about 67% or above about 130%
MEKK2wt confirm – modulators of MEK5 binding to wildtype MEKK2, confirmation, biochemical, single concentration, multiplex bead flow cytometry. 2.4% of 5,900 active. shares compounds with MEKK3 PB1 HTS. Alexa488-MEK5 binding to MEKK2 WT; actives lie on both sides. binding response (% of control), % at 10 µM. AID 1892, 2009; in the data active means binding response below about 16% or above about 210%; inactive means in between
MEKK2mut confirm – mutant MEKK2 PB1-MEK5 binding signal retest – biochemical, single concentration, multiplex bead flow cytometry, confirmation | AID 1893, 2009 | 2% of 5,900 active | percent response, % at 10 µM | shares compounds with MEKK3 PB1 HTS | Alexa488-MEK5 binding to MEKK2 mutant; in the data active means percent response mostly above about 71%, no sharp cut-off; inactive means mostly below about 38%;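 further: higher means compound restores mutant binding toward wildtype level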
MEKK3 confirm – MEKK3 wild-type PB1 binding to MEK5, inhibitors, confirmation, biochemical, bead multiplex flow cytometry, single concentration, wildtype; shares compounds with MEKK3 PB1 HTS; Alexa488-MEK5 binding to MEKK3; stronger effect = lower value; binding response (% of control), % at 10 µM; 1.8% of 5,900 active; AID 1894, 2009;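 active means binding response below 72% of control, or above a set upper limit, though filed actives all read lower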
Numbers stand for hits; - = inactive; . = no result given; ! = repeats disagree; [ ] = dose if it differs, or a comment.

SMILES	MEKK3 PB1 HTS	WT yeast gro inh	ABCB1 inh	MEKK2 mut-MEK5	ABCG2 inh	MEKK2wt PB1 HTS	MEKK2wt confirm	MEKK2mut confirm	MEKK3 confirm
O=C(CN1CCC(NC(=O)c2ccccc2F)CC1)NCc1ccc(F)cc1	-	-	-	-	-	-	.	.	.
O=C(NCCc1ccccc1)C(=O)NCC1CCCO1 (stereo not drawn)	12[inhibitor]	-	.	-	.	17[inhibitor]	-	-	-
CCn1c(SCC(=O)N/N=C/c2cccs2)nc2ccccc21	144.0	-	-	-	-	-	-	-	-
Cc1cc(S(=O)(=O)NCc2cccnc2)ccc1-n1cnnn1	-	-	-	-	-	-	.	.	.
COc1ccc(CCNC(=O)c2nn(C)c3c2CS(=O)(=O)c2ccccc2-3)cc1OC	-	.	.	-	.	-	.	.	.
CCOc1ccccc1N(CC(=O)OC)S(=O)(=O)c1ccccc1	126.0	-	-	-	-	-	-	-	-
Cc1cc(-c2ccccc2)n(-c2ccccc2)n1	-	.	.	-	.	-	.	.	.
CC(=O)c1cccc(S(=O)(=O)N2CCCC(c3nc4c(nnn4Cc4cccc(Cl)c4)c(=O)[nH]3)C2)c1 (stereo not drawn)	-	.	.	-	.	-	.	.	.
Cc1cccc(N2CCN(C(=O)c3c(Cl)cnn3C)CC2)c1C	-	.	.	-	.	-	.	.	.
CCOC(=O)c1c(C)[nH]c(C(=O)N2CCC(C(=O)OCC)CC2)c1C	-	.	.	-	.	-	.	.	.
Cc1ccc2c(c1)nnn2C1CCN(CC(=O)c2ccc(Cl)cc2)CC1	129	-	-	-	-	-	-	-	-
CCCCN(CC)CCNC(=O)c1cc2c(-c3ccc(Cl)cc3)nn(C)c2s1	-	.	.	47.0	.	198.0	-	98.0	-
CC(=O)c1ccc(OCCCC(=O)OCc2nnc(-c3ccc(Cl)cc3)o2)cc1	-	-	-	-	-	-	.	.	.
CCOC(=O)C1=C(C)NC(=O)C1CC(=O)Nc1ccccc1 (stereo not drawn)	125	-	-	-	-	-	-	-	-
CC(C)(C)c1ccc(C(=O)OC/C(O)=C(\C#N)c2nc3ccccc3s2)cc1	-	-	-	-	-	-	.	.	.
O=C(NCCCN1CCOCC1)c1cc(Cl)ccc1Cl	-	.	.	-	.	-	.	.	.
O=C(c1ccc(Cl)nc1)N1CCc2ccccc2C1	14.0[inhibitor]	-	-	-	-	21.0[inhibitor]	-	-	-
CSc1ccccc1NC(=O)COc1ccc(Cl)cc1C	-	-	-	-	-	-	.	.	.
NS(=O)(=O)c1ccc(-c2ccc(/C=C3\SC(=S)N(C4CCS(=O)(=O)C4)C3=O)o2)cc1 (stereo not drawn)	-	.	.	-	.	56.0[inhibitor]	-	-	-
S=C(NCC1CCCO1)Nc1ccc(Cl)cc1 (stereo not drawn)	141	-	-	-	-	-	-	-	-
CN(C)/C=N/c1nc2nccc(-c3ccccc3)n2n1	47[inhibitor]	-	-	-	-	-	-	-	-
COCCNC(=O)COc1ncnc2scc(-c3ccc(F)cc3)c12	143	-	-	-	-	-	-	-	-
O=C(c1cc2n(n1)C(C(F)(F)F)CC(c1ccc(F)cc1)N2)N1CCCC1 (stereo not drawn)	-	-	-	-	-	-	.	.	.
Cc1ccc(C(=O)N/C(=C\c2cccs2)C(=O)NCCc2c[nH]c3ccccc23)cc1	129.0	-	-	-	-	-	-	-	-
CC1=CC(C)(C)n2c(O)c(N=N)c3cc(C)cc1c32	141.0	-	-	-	-	-	-	-	-
SMILES	MEKK3 PB1 HTS	WT yeast gro inh	ABCB1 inh	MEKK2 mut-MEK5	ABCG2 inh	MEKK2wt PB1 HTS	MEKK2wt confirm	MEKK2mut confirm	MEKK3 confirm
O=C(Nc1ccc(Br)cc1)C1CCN(C(=O)c2ccc(F)cc2)CC1	150	-	-	-	-	-	-	-	-
Cc1ccc(CSc2nnc3ccc(-c4ccncc4)nn23)cc1	63[inhibitor]	-	-	-	-	-	-	-	-
CCNc1ccc2noc3c2c1C(=O)c1ccccc1-3	32[inhibitor]	-	-	-	-	30[inhibitor]	-	-	56
COc1ccc(NC(=O)CC2C(=O)N(c3ccc(OC)cc3)C(=O)N2Cc2ccc(OC)c(OC)c2)cc1 (stereo not drawn)	-	-	-	-	-	-	.	.	.
CSc1cccc(NC(=S)NN(C)C)c1	68.0[inhibitor]	.	.	-	.	60.0[inhibitor]	-	-	-
CCC(=O)Nc1c(-c2ccc3ccccc3c2)nc2ccccn12	-	.	.	-	.	-	.	.	.
Cn1ccnc1SCC(=O)Nc1ccc2c(c1)OC(F)(F)O2	-	-	-	-	-	-	.	.	.
COc1ccc(-n2nc(C(=O)NCC(=O)NCCCN3CCCCCC3)c3ccccc3c2=O)cc1Cl	-	-	-	-	-	149	-	-	-
COc1ccc(C(C(=O)NCC2CCCO2)N(C(=O)CNC(=O)c2cccs2)c2ccc(C(C)=O)cc2)cc1OC (stereo not drawn)	-	-	-	-	-	-	.	.	.
O=C(CCOc1ccccc1)Nc1cccc(S(=O)(=O)Nc2ccccc2Cl)c1	151.0	-	-	-	-	-	-	-	-
COc1ccc(P(=O)(COc2ccc([N+](=O)[O-])cc2)c2ccc(OC)cc2)cc1	66[inhibitor]	-	-	-	-	-	-	-	-
CCOc1ncccc1C(=O)OCC(=O)Nc1ccc(C)c(S(=O)(=O)N(C)C)c1	73.0[inhibitor]	-	-	-	-	-	-	-	-
CC12CCC(c3c(C(=O)O)nn(-c4ccccc4)c31)C2(C)C (stereo not drawn)	-	-	-	-	-	-	.	.	.
Cc1nc2ccccc2c(=O)n1NC(=O)c1cccc(Cl)c1	-	.	.	-	.	-	.	.	.
c1ccc(Nc2nc(N3CCCC3)nc(N3CCOCC3)n2)cc1	-	.	.	-	.	-	.	.	.
